The list is not random: actives were taken first. Their share in the collection is about 3.1%.
E-selectin induc: induces E-selectin expression in human endothelial cells; activation, % at 7.58 µM; HUVEC E-selectin immunofluorescence imaging; normalized: neutral wells 0, TNF-alpha wells 100; 260,000 tested, 0.37% active; P16581; AID 686992;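 active means mean E-selectin-positive cell signal at least 10% of the positive control, reached in at least 60% of replicates, without over 20% cell loss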
Target sequence (P16581 whole entry, looked up): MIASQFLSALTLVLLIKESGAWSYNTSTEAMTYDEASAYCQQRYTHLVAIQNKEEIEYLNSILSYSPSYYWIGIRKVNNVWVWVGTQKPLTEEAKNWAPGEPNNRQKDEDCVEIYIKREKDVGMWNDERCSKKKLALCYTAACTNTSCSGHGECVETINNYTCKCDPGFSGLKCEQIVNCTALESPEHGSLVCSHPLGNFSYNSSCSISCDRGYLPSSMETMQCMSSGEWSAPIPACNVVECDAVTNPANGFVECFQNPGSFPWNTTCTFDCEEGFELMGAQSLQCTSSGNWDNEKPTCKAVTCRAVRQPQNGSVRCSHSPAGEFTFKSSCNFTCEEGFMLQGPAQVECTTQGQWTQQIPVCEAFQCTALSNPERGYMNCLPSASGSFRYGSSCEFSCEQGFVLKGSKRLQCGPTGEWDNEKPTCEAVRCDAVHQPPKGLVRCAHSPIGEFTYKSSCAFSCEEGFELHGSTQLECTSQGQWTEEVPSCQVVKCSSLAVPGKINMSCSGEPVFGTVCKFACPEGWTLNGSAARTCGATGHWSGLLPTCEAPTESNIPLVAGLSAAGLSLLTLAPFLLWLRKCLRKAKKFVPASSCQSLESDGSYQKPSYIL
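Read-out: % PE-positive cells | Test system: HUVEC | Doses: One compound dose added by pin transfer | Buffer or medium: EGM-2 over gelatin coat | Signal: Immunofluorescence imaging | Benchmarks: TNF-alpha, DMSO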
Cneo AK release: causes C. neoformans cell lysis; adenylate kinase release luminescence, 4 h; normalised: neutral wells 0, clomiphene wells 100; lysis activity, % at 15 µM; 360,000 tested, 0.2% active; AID 651654;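 active means mean lysis activity across replicates of at least 80%, whatever share of replicates individually reach that level; inactive means mean lysis activity below 80%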
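Material – Cryptococcus neoformans yeast cells · Quantity – 5 × 10^6 yeast cells/mL · Buffer or medium – YPD medium · Compound – single dose · Timing – 4 h static compound exposure, 37 °C, read 1 h post-reagent · Signal – adenylate kinase release luminescence · Read-out basis – lysis from increased AK signal · Benchmarks – Clomiphene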
Ecoli rRNA inh: selective bacterial rRNA inhibition in E. coli; E. coli WT GFP vs humanized-ribosome RFP mutants, fluorescence, 24 h; active compounds read low; DMSO median 0, no signal -100; GFP signal change (wild-type ribosome), % (test concentration not listed); 350,000 tested, 1.6% active; AID 720706;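 active means significant combined selectivity score with lowered wild-type GFP, culture density cut under 30%, mutant RFP and density less affected; inactive means any of these conditions unmet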
DENV2 CPE rescue: protects cells from dengue virus 2 cytopathic effect; AID 651640; 350,000 tested, 1.7% active; DENV2-infected cells, cytopathic effect rescue, plate reader; CPE inhibition, % at 9.99 µM; in the data active means CPE inhibition above about 20%, passing the limit was not always enough; tested in BHK-21 cells;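 further: 0% = median of neutral control wells and 100% = median of positive control wells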
miR122 inh: inhibitors of miR-122 in Huh7 cells | Huh7 miR-122 Renilla luciferase sensor, 48 h; neutral wells = 0, positive control = 100 | activation (reporter increase), % at 12.5 µM | 340,000 tested, 0.3% active | AID 602342;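 active means mean replicate activation score at least 90 and every replicate individually at or above 90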;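 further: higher luciferase means less miR-122 activity so hits act as miR-122 inhibitors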
* = called active by the depositor; ! = not confirmed by another sample; [ ] = dose if it differs, or a comment.

`COc1cc(S(=O)(=O)NC2CCCCC2)c(C)cc1C` gave Ecoli rRNA inh -14.6 and miR122 inh 163.1*.
`COc1ccc(-c2oc(=O)c3cc(OC)c(OC)cc3c2/C=C/c2cccc([N+](=O)[O-])c2)cc1` gave Cneo AK release 3.5, Ecoli rRNA inh 11.6, DENV2 CPE rescue 33.7* and miR122 inh 1.5.
`COc1ccccc1/C=C/C(=O)NC(=S)NCC1CCCO1` (centres undefined) gave E-selectin induc -0.1, Cneo AK release 4.0, Ecoli rRNA inh -25.0*, DENV2 CPE rescue -2.9 and miR122 inh 4.2.
Screening C/C(=N/OC(=O)c1ccc(C)cc1)c1cccs1 returned Cneo AK release -5.6 and miR122 inh 1.1.
For COc1cccc(NS(=O)(=O)c2ccc(S(=O)(=O)N3CCCC3)cc2)c1 the results were Cneo AK release -0.1, Ecoli rRNA inh 1.0, DENV2 CPE rescue 1.1 and miR122 inh 14.0.
Screening C[C@@H]1CN([C@H](C)CO)C(=O)CCCn2cc(nn2)CO[C@@H]1CN(C)Cc1ccc(C(F)(F)F)cc1 returned E-selectin induc 0.5, Ecoli rRNA inh -2.0 and miR122 inh 2.4[16.7 µM].
`C[C@@H]1CN([C@@H](C)CO)C(=O)c2cc(NS(=O)(=O)c3ccccc3)ccc2O[C@@H](C)CCCCO[C@@H]1CN(C)Cc1ccncc1` gave Cneo AK release 0.5, Ecoli rRNA inh -1.0, DENV2 CPE rescue 48.9* and miR122 inh 20.1[16.7 µM].
For C[C@@H]1CCCCO[C@H](CN(C)C(=O)Nc2ccc(C(F)(F)F)cc2)[C@H](C)CN([C@@H](C)CO)C(=O)c2cc(NC(=O)c3ccncc3)ccc2O1 the results were E-selectin induc 0.2, Cneo AK release -14.2, Ecoli rRNA inh 0.3, DENV2 CPE rescue 21.9* and miR122 inh -6.6[16.7 µM].
`CCCNC(=O)C[C@@H]1CC[C@H]2[C@@H](COC[C@H](O)CN2C(=O)c2ccccn2)O1` gave E-selectin induc -0.1, Cneo AK release -2.7, Ecoli rRNA inh 3.2, DENV2 CPE rescue 11.5 and miR122 inh -3.4[16.7 µM].
CO[C@H]1CN(C)C(=O)c2ccc(NC(=O)C3CCCC3)cc2OC[C@H](C)N(C(C)=O)C[C@H]1C was read as E-selectin induc -0.2, Cneo AK release -6.0, Ecoli rRNA inh 1.4 and DENV2 CPE rescue 0.7.
`CCOC(=O)c1c(NC(=O)CSc2nnc(-c3ccccc3)n2CC)sc(C(C)=O)c1C` gave Cneo AK release 3.2, Ecoli rRNA inh -37.0* and miR122 inh -2.5.
O=C(C1=C[C@@H](c2ccc3c(c2)OCO3)C[C@@H](OCc2ccc(CO)cc2)O1)N1CCN(Cc2ccccc2)CC1 was read as Cneo AK release 0.1 and DENV2 CPE rescue 15.6.
C[C@H](CO)N1C[C@H](C)[C@@H](CN(C)S(C)(=O)=O)Oc2ccc(NS(=O)(=O)c3ccc(F)cc3)cc2CC1=O was read as E-selectin induc 0.0, Ecoli rRNA inh -0.2 and DENV2 CPE rescue -5.5.
`COc1ccc(NC(=O)N(C)C[C@H]2OCc3ccccc3-c3c(n(C)c4ccccc34)C(=O)N([C@H](C)CO)C[C@@H]2C)cc1` gave E-selectin induc -0.4, Cneo AK release 111.0*, Ecoli rRNA inh -6.3 and DENV2 CPE rescue -1.7.
For COc1ccc(S(=O)(=O)N(C)C[C@H]2Oc3ccc(NC(=O)Nc4c(C)noc4C)cc3C(=O)N([C@H](C)CO)C[C@@H]2C)cc1 the results were E-selectin induc 55.0*!, Cneo AK release -2.6, Ecoli rRNA inh 5.3, DENV2 CPE rescue -10.0 and miR122 inh 1.9[16.7 µM].
`CC(=O)n1cc(N(C(=O)CCl)c2ccccc2)c2ccccc21` gave E-selectin induc 0.1, Cneo AK release 0.9, Ecoli rRNA inh -3.4, DENV2 CPE rescue -15.4 and miR122 inh -18.5.
For COc1ccc(NC(=O)Nc2ccc3c(c2)CC(=O)N([C@H](C)CO)C[C@@H](C)[C@H](CN(C)C(=O)Nc2ccccc2)O3)cc1 the results were E-selectin induc 0.6, Cneo AK release 6.1, Ecoli rRNA inh 4.0, DENV2 CPE rescue 2.9 and miR122 inh -3.5[16.7 µM].
Screening CCS(=O)(=O)N1CC2(CN(Cc3ccc(OC)cc3)[C@@H](CO)c3c2c2ccc(OC)cc2n3C)C1 returned E-selectin induc -0.3, Ecoli rRNA inh -2.5 and DENV2 CPE rescue 10.9.
For CN(CCOc1ccc(Cl)c(Cl)c1)Cc1ccccc1 the results were Cneo AK release -0.3, Ecoli rRNA inh -29.5*, DENV2 CPE rescue -2.2 and miR122 inh -2.9.
For CC(=O)Nc1ccc2[nH]ccc2c1 the results were E-selectin induc 0.1, Cneo AK release 2.1, Ecoli rRNA inh 3.8, DENV2 CPE rescue 10.3 and miR122 inh -6.2.
N#Cc1c(-c2ccco2)ccn(Cc2ccc(F)cc2)c1=O was read as E-selectin induc 0.2, Cneo AK release -0.4, Ecoli rRNA inh -5.5, DENV2 CPE rescue -1.5 and miR122 inh 1.5.
`CN1CCN(c2ccc(-c3cccc(NC(=O)COc4ccccc4)c3)nn2)CC1` gave Cneo AK release -3.5, Ecoli rRNA inh -9.8, DENV2 CPE rescue 4.0 and miR122 inh 10.7.
CC(=O)c1ccc(NS(=O)(=O)c2c(C)cc(C)cc2C)cc1 was read as E-selectin induc -1.8, Ecoli rRNA inh -5.6, DENV2 CPE rescue 4.4 and miR122 inh 151.9*.
`NCC[C@H]1CC[C@H](NC(=O)C2CCCCC2)[C@@H](CO)O1` gave E-selectin induc -0.1, Cneo AK release 2.6, Ecoli rRNA inh 2.9 and DENV2 CPE rescue -2.0.
For CCN(CC)CCCNC(=S)N1CCN(c2nc(-c3ccccc3)cs2)CC1 the results were Cneo AK release 0.0, Ecoli rRNA inh -21.8*, DENV2 CPE rescue -23.2 and miR122 inh -14.3.
`COc1cnc(-c2ccccc2)c(-c2ccccc2)n1` gave E-selectin induc 4.0, Cneo AK release -5.1, Ecoli rRNA inh -31.9*, DENV2 CPE rescue inconclusive and miR122 inh -10.1.
For COCC#Cc1cnc2c(c1)C(=O)N([C@H](C)CO)C[C@@H](C)[C@H](CN(C)C(=O)C1CC1)O2 the results were E-selectin induc -0.3, Cneo AK release 3.2, Ecoli rRNA inh 3.9, DENV2 CPE rescue 9.3 and miR122 inh -2.1[16.7 µM].
CC1(C)Cc2ccccc2-c2nc(NCCCO)[nH]c(=O)c21 was read as E-selectin induc 0.1, Cneo AK release -2.2, Ecoli rRNA inh -42.9*, DENV2 CPE rescue -3.6 and miR122 inh -0.1.
`CC(C)CC#Cc1ccc2c(c1)O[C@H](CN(C)Cc1cncnc1)[C@@H](C)CN([C@H](C)CO)S2(=O)=O` gave E-selectin induc -2.0, Cneo AK release -6.2, Ecoli rRNA inh -14.5, DENV2 CPE rescue 58.2* and miR122 inh 20.9[16.7 µM].
Cc1cc2ccc(C)c(C)c2nc1SCC(=O)c1cccs1 was read as Cneo AK release 0.4 and miR122 inh 34.5.
For Clc1c(Cl)c(Cl)c2n[nH]nc2c1Cl the results were E-selectin induc -0.4, Ecoli rRNA inh -53.4* and DENV2 CPE rescue -3.5.
